In one experiment the test system is THP-1. Kind of experiment: Inhibition of LPS-induced TNFalpha production in human THP1 cells. The format is functional, cell-based. A digest of the protocol: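 LPS-stimulated TNFα release from THP-1 cells; IC50 values are means of 2–4 experiments, SD for n > 2 typically ±50% of the value.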
A further experiment concerns Blood. The experiment is described as follows: Inhibition of LPS-induced TNFalpha production in human whole blood. The experiment is classed as functional, tissue-based. A digest of the protocol: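 LPS-stimulated TNFα production in whole blood from human donors; IC50 reported as geometric mean of 4–12 donor experiments, SD typically ±50% of the value.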
Experiment [1] concerns the target T1, Mitogen-activated protein kinase 14 (Homo sapiens, UniProt Q16539).
In experiment [2] the target is T1, Mitogen-activated protein kinase 14. The experiment is described as follows: Binding affinity to p38alpha assessed as inhibition of ATF2 phosphorylation preincubated for 4 hrs.
The test system of another experiment is Mus musculus. The experiment is described as follows: Inhibition of LPS-induced endotoxemia in mouse assessed as inhibition of TNFalpha production at 3 mg/kg, po. The format is functional. The procedure, abridged:
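Mouse LPS-induced endotoxemia model; compound given orally at 3 mg/kg, and TNFα production is measured and expressed as percent inhibition.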

Each structure is given as a SMILES string. Calls of active or inactive are those of the source. No cut-off for these calls is given here. A value given as a limit tells only on which side of the number the result lay.
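Throughout, for Tm: thermal denaturation measurement of the p38alpha–inhibitor complex, reporting its melting point as a readout of binding.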

T1 sequence (Q16539 whole entry): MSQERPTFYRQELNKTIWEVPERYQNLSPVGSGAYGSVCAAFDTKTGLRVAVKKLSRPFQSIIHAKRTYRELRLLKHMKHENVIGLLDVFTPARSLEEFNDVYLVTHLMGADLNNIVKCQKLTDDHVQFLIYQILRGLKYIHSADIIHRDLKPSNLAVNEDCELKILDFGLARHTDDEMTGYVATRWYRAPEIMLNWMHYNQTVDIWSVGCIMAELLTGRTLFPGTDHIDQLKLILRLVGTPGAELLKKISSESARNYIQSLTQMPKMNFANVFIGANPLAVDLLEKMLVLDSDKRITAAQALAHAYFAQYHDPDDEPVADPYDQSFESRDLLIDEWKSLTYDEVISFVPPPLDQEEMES

As for `COc1c(NC(N)=O)cc(C(C)(C)C)cc1NC(=O)Nc1ccc(-c2ccc(CN3CCOCC3)nc2)c2ccccc12`, the IC50 with THP-1 is 12 nM; in the experiment with Blood it was 110 nM. In addition, the Tm in experiment [1] is 56.7 °C.
Consider `CCc1ccc(C(C)(C)C)cc1NC(=O)Nc1ccc(-c2ccc(CN3CCOCC3)nc2)c2ccccc12`, for which the IC50 was 8.8 nM in the experiment on THP-1 and 700 nM with Blood. The Tm in experiment [1] is 53.9 °C.
On to `COc1ccc(C(C)(C)C)cc1NC(=O)Nc1cccc2ccccc12`, for which the half-maximal inhibitory concentration (IC50) in experiment [2] is 3900 nM. The Tm in experiment [1] amounted to 50.3 °C.
As for `COc1c(NC(C)=O)cc(C(C)(C)C)cc1NC(=O)Nc1ccc(-c2ccc(CN3CCOCC3)nc2)c2ccccc12`, the IC50 is 9 nM with THP-1 and 35 nM in the experiment with Blood. The Tm in experiment [1] worked out at 63.6 °C.
Take `COc1ccc(C(C)(C)C)cc1NC(=O)c1cc2ccccc2s1`: the IC50 in experiment [2] is more than 10000 nM. Further, the Tm in experiment [1] was found to be 46.9 °C.
For `COc1c(NC(=O)c2cc3ccccc3s2)cc(C(C)(C)C)cc1NS(C)(=O)=O`, the 50% inhibitory concentration (IC50) in experiment [2] turned out to be 2700 nM. In experiment [1], the Tm was found to be 51.4 °C.
In the case of `COc1c(N)cc(C(C)(C)C)cc1NC(=O)Nc1ccc(-c2ccc(CN3CCOCC3)nc2)c2ccccc12`, the 50% inhibitory concentration (IC50) with THP-1 was found to be 5 nM; in the experiment with Blood, 22 nM. For the same compound, the Tm in experiment [1] was 61.5 °C.
On the same counts, the results for `Cc1ccc(-n2nc(C(C)(C)C)cc2NC(=O)Nc2ccc(-c3ccc(CN4CCOCC4)nc3)c3ccccc23)cc1` are 8 nM, 220 nM and 63.6 °C.
On the same counts, the results for `Cc1ccc(C(C)(C)C)cc1NC(=O)Nc1ccc(OCCN2CCOCC2)c2ccccc12` are 380 nM, more than 10000 nM and 52.7 °C.
On the same counts, the results for `COc1c(NC(=O)Nc2ccc(-c3ccc(CN4CCOCC4)nc3)c3ccccc23)cc(C(C)(C)C)cc1C(N)=O` are 9.4 nM, 74 nM and 65.5 °C.
`CNC(=O)c1cc(C(C)(C)C)cc(NC(=O)Nc2ccc(-c3ccc(CN4CCOCC4)nc3)c3ccccc23)c1OC`: the IC50 in the experiment with THP-1 was 10 nM; in the experiment on Blood, 97 nM. Also, the Tm in experiment [1] came out at 65.6 °C.
On to `Cc1ccc(-n2nc(C(C)(C)C)cc2NC(=O)Nc2ccc(OCCN3CCOCC3)c3ccccc23)cc1` [DORAMAPIMOD], for which the concentration for half-maximal inhibition (IC50) is 18 nM with THP-1 and 780 nM in the experiment on Blood. Further, in the experiment on Mus musculus, the result was inactive.
`CCC(=O)Nc1cc(C(C)(C)C)cc(NC(=O)Nc2ccc(-c3ccc(CN4CCOCC4)nc3)c3ccccc23)c1OC`: the IC50 with THP-1 came out at 5.1 nM; with Blood it was 71 nM. Besides, the Tm in experiment [1] came to 58.7 °C.
On the same counts, the results for `COC(=O)Nc1cc(C(C)(C)C)cc(NC(=O)Nc2ccc(-c3ccc(CN4CCOCC4)nc3)c3ccccc23)c1OC` are 8.5 nM, 110 nM and 58.1 °C.
For `Cn1nc(C(C)(C)C)cc1NC(=O)Nc1ccc(-c2ccc(CN3CCOCC3)nc2)c2ccccc12`, the 50% inhibitory concentration (IC50) was 29 nM with THP-1 and 230 nM in the experiment with Blood. The Tm in experiment [1] turned out to be 57.9 °C.
On the same counts, the results for `Cn1nc(C(C)(C)C)cc1NC(=O)Nc1ccc(OCCN2CCOCC2)c2ccccc12` are 140 nM, 10000 nM and 54.5 °C.
Take `COc1ccc(C(C)(C)C)cc1NC(=O)c1cc2ccccc2o1`: the 50% inhibitory concentration (IC50) in experiment [2] was more than 10000 nM. The Tm in experiment [1] was 46.2 °C.
In the experiment on THP-1, `Cc1ccc(C(C)C)cc1NC(=O)Nc1ccc(-c2ccc(CN3CCOCC3)nc2)c2ccccc12` gave a half-maximal inhibitory concentration (IC50) of 76 nM. Also, the Tm in experiment [1] was 52.3 °C.
For `COc1c(NC(=O)Nc2cccc3ccccc23)cc(C(C)(C)C)cc1NS(C)(=O)=O`, the IC50 in experiment [2] turned out to be 79 nM. Further, the Tm in experiment [1] amounted to 56.3 °C.
Regarding `COc1c(NC(=O)Nc2ccc(-c3ccc(CN4CCOCC4)nc3)c3ccccc23)cc(C(C)(C)C)cc1N(C)C(C)=O`, the half-maximal inhibitory concentration (IC50) in the experiment on THP-1 was found to be 15 nM; in the experiment on Blood it was 120 nM. Moreover, in experiment [1], the Tm stood at 64.9 °C.
On the same counts, the results for `COc1c(NC(=O)Nc2ccc(-c3ccc(CN4CCOCC4)nc3)c3ccccc23)cc(C(C)(C)C)cc1C(=O)N(C)C` are 12 nM, 97 nM and 56.2 °C.
On the same counts, the results for `Cc1ncc(-c2ccc(C(C)(C)C)cc2NC(=O)Nc2ccc(-c3ccc(CN4CCOCC4)nc3)c3ccccc23)cn1` are 29 nM, 350 nM and 56.6 °C.
Take `COc1c(NC(=O)c2cc3ccccc3o2)cc(C(C)(C)C)cc1NS(C)(=O)=O`: the IC50 in experiment [2] was 4100 nM. In addition, the Tm in experiment [1] worked out at 48.8 °C.
Consider `Cc1ccc(C(C)(C)C)cc1NC(=O)Nc1ccc(-c2ccc(CN3CCOCC3)nc2)c2ccccc12`, for which the 50% inhibitory concentration (IC50) was 9.4 nM in the experiment with THP-1 and 180 nM in the experiment on Blood. Further, the Tm in experiment [1] came out at 54.6 °C.

One may read the IC50 as the concentration that gives 50% inhibition.

Values taken from ChEMBL document CHEMBL1138470, “Discovery and characterization of the N-phenyl-N'-naphthylurea class of p38 kinase inhibitors” (Bioorg Med Chem Lett, 2009).
